Laboratory results as given in ChEMBL document CHEMBL1126723, “Inhibition and inactivation of presynaptic cholinergic markers using redox-reactive choline analogs” (J Med Chem, 1993).

Experiments:
[1] = target: T1, Sodium-dependent serotonin transporter (Rattus norvegicus, UniProt P31652); experiment: Inhibition of high affinity 5-HT uptake at concentration of 1 uM; format: functional
[2] = target: T1, Sodium-dependent serotonin transporter; experiment: Inhibition constant of high-affinity 5-HT uptake
How it was run: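 Rat forebrain crude synaptosomes took up [3H]serotonin (0.727 Ci/mmol) for 3 min at 30 °C, with and without inhibitor, as for the choline assay. IC50 came from nonlinear regression or Hill plots over 5–10 inhibitor concentrations. Ki was derived with Cheng-Prusoff, using the serotonin transport Km measured over 10 nM to […] substrate.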

[3] = species on record: Rattus norvegicus; experiment: (§1) Inhibition of high affinity dopamine uptake at concentration of 1 uM; format: functional
[4] = species on record: Rattus norvegicus; experiment: Michaelis-Menten constant was reported for high affinity transport of choline; format: functional
How it was run: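 Rat forebrain crude synaptosome aliquots (0.27–0.3 mg protein) were equilibrated at 30 °C. [3H]choline was added at 10 nM to 10 μM and uptake run 3 min, within the linear range. Parallel 0 °C incubations corrected for nonspecific binding and diffusion. Reactions were stopped by ice cooling, centrifuged at 800g, and the pellets washed with ice-cold KRB.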

[5] = target: T2, Sodium-dependent dopamine transporter (Rattus norvegicus, UniProt P23977); experiment: Inhibition constant of high-affinity dopamine uptake
How it was run: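 Crude synaptosomes from adult male Long-Evans rat forebrain (Gray–Whittaker method) were incubated with [3H]dopamine (0.72 Ci/mmol) for 3 min at 30 °C alongside 0 °C blanks, with inhibitor at 5–10 concentrations between 10 µM and 10 mM. Uptake was stopped on ice and pellets were washed in KRB. IC50 came from regression or Hill plots, and Ki from Cheng–Prusoff using dopamine Km 1.4 µM.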

[6] = target: T2, Sodium-dependent dopamine transporter; experiment: as §1; format: functional
[7] = substrate: C[N+](C)(C)CC(O)c1ccc(O)c(O)c1
[8] = substrate: C[N+](C)(C)CC(O)c1ccc(O)c(O)c1; remark: listed apart in the source
[9] = substrate: C[N+](C)(C)CC(O)c1ccc(O)c(O)c1; remark: listed apart in the source
[10] = substrate: C[N+](C)(C)CC(O)c1ccc(O)c(O)c1; remark: listed apart in the source
[11] = substrate: C[N+](C)(C)CC(O)c1ccc(O)c(O)c1; remark: listed apart in the source
[12] = substrate: C[N+](C)(C)CC(O)c1ccc(O)c(O)c1; remark: listed apart in the source

## C[N+](C)(C)c1cccc(O)c1O
[1]
  IC50: 213 µM
[2]
  Ki: 90 µM
[3]
  IC50: 196 µM
[4]
  Km: 1000 µM

## C[N+](C)(C)CC(O)c1ccc(O)c(O)c1 (centres undefined) [CATECHOLINE]
[1]
  IC50: 3600 µM
[2]
  Ki: 390 µM
[5]
  Ki: 530 µM
[6]
  IC50: 949 µM

B1: Sodium-dependent serotonin transporter (Rattus norvegicus), P31652 (protein)
chain: METTPLNSQKVLSECKDREDCQENGVLQKGVPTTADRAEPSQISNGYSAVPSTSAGDEASHSIPAATTTLVAEIRQGERETWGKKMDFLLSVIGYAVDLGNIWRFPYICYQNGGGAFLLPYTIMAIFGGIPLFYMELALGQYHRNGCISIWRKICPIFKGIGYAICIIAFYIASYYNTIIAWALYYLISSLTDRLPWTSCTNSWNTGNCTNYFAQDNITWTLHSTSPAEEFYLRHVLQIHQSKGLQDLGTISWQLTLCIVLIFTVIYFSIWKGVKTSGKVVWVTATFPYIVLSVLLVRGATLPGAWRGVVFYLKPNWQKLLETGVWVDAAAQIFFSLGPGFGVLLAFASYNKFNNNCYQDALVTSVVNCMTSFVSGFVIFTVLGYMAEMRNEDVSEVAKDAGPSLLFITYAEAIANMPASTFFAIIFFLMLITLGLDSTFAGLEGVITAVLDEFPHIWAKRREWFVLIVVITCVLGSLLTLTSGGAYVVTLLEEYATGPAVLTVALIEAVAVSWFYGITQFCSDVKEMLGFSPGWFWRICWVAISPLFLLFIICSFLMSPPQLRLFQYNYPHWSIVLGYCIGMSSVICIPTYIIYRLISTPGTLKERIIKSITPETPTEIPCGDIRMNAV
[7]
  Km: 150 µM
[8]
  Vmax (pM min-1 mg-1): 23

B2: Sodium- and chloride-dependent creatine transporter 1 (Rattus norvegicus), P28570 (protein)
chain: MAKKSAENGIYSVSGDEKKGPLIVSGPDGAPSKGDGPAGLGAPSSRLAVPPRETWTRQMDFIMSCVGFAVGLGNVWRFPYLCYKNGGGVFLIPYVLIALVGGIPIFFLEISLGQFMKAGSINVWNICPLFKGLGYASMVIVFYCNTYYIMVLAWGFYYLVKSFTTTLPWATCGHTWNTPDCVEIFRHEDCANASLANLTCDQLADRRSPVIEFWENKVLRLSTGLEVPGALNWEVTLCLLACWVLVYFCVWKGVKSTGKIVYFTATFPYVVLVVLLVRGVLLPGALDGIIYYLKPDWSKLGSPQVWIDAGTQIFFSYAIGLGALTALGSYNRFNNNCYKDAIILALINSGTSFFAGFVVFSILGFMATEQGVHISKVAESGPGLAFIAYPRAVTLMPVAPLWAALFFFMLLLLGLDSQFVGVEGFITGLLDLLPASYYFRFQREISVALCCALCFVIDLSMVTDGGMYVFQLFDYYSASGTTLLWQAFWECVVVAWVYGADRFMDDIACMIGYRPCPWMKWCWSFFTPLVCMGIFIFNVVYYKPLVYNNTYVYPWWGEAMGWAFALSSMLCVPLHLLGCLLRAKGTMAERWQHLTQPIWGLHHLEYRAQDADVRGLTTLTPVSESSKVVVVESVM
[9]
  Km: 2040 µM
[10]
  Vmax (pM min-1 mg-1): 22

B3: Sodium-dependent dopamine transporter (Rattus norvegicus), P23977 (protein)
chain: MSKSKCSVGPMSSVVAPAKESNAVGPREVELILVKEQNGVQLTNSTLINPPQTPVEAQERETWSKKIDFLLSVIGFAVDLANVWRFPYLCYKNGGGAFLVPYLLFMVIAGMPLFYMELALGQFNREGAAGVWKICPVLKGVGFTVILISFYVGFFYNVIIAWALHYFFSSFTMDLPWIHCNNTWNSPNCSDAHASNSSDGLGLNDTFGTTPAAEYFERGVLHLHQSRGIDDLGPPRWQLTACLVLVIVLLYFSLWKGVKTSGKVVWITATMPYVVLTALLLRGVTLPGAMDGIRAYLSVDFYRLCEASVWIDAATQVCFSLGVGFGVLIAFSSYNKFTNNCYRDAIITTSINSLTSFSSGFVVFSFLGYMAQKHNVPIRDVATDGPGLIFIIYPEAIATLPLSSAWAAVFFLMLLTLGIDSAMGGMESVITGLVDEFQLLHRHRELFTLGIVLATFLLSLFCVTNGGIYVFTLLDHFAAGTSILFGVLIEAIGVAWFYGVQQFSDDIKQMTGQRPNLYWRLCWKLVSPCFLLYVVVVSIVTFRPPHYGAYIFPDWANALGWIIATSSMAMVPIYATYKFCSLPGSFREKLAYAITPEKDHQLVDRGEVRQFTLRHWLLL
[11]
  Km: 1400 µM
[12]
  Vmax (pM min-1 mg-1): 53
